From PubChem BioAssay
SENP7 inh: SENP7 protease inhibition; Q9BQF6; recombinant SENP7, Z-RLRGG-aminoluciferin luminescence, 40 min; inhibition, % at 5 µM; actives 1.5% (n = 330,000);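 active means inhibition above about 50% at the single test dose, limit read from the data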;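 further: plate controls were DMSO with enzyme for no effect and no enzyme buffer wells for full effect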
SENP1 FRET inh: blocks the human SENP1 SUMO protease catalytic domain. recombinant SENP1 catalytic domain, CyPet-SUMO1-YPet FRET cleavage. actives 0.21% (n = 360,000). Q9P0U3. inhibition, % at 10 µM;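 active means inhibition at least 30% at 10 µM, raw YFP signal under a set limit, fluorescence ratio 0.5 to 1.5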;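 further: 0% = enzyme with DMSO and 100% = no enzyme wells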
Target sequence (Q9P0U3 419-644 limits assumed): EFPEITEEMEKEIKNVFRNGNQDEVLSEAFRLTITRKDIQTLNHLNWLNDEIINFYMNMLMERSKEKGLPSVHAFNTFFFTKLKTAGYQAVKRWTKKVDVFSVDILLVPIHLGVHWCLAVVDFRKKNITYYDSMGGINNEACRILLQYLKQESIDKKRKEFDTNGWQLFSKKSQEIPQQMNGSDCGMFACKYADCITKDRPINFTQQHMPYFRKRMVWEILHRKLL
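Test system: recombinant human SENP1 catalytic domain, His6-tagged / Medium: pH 8 Tris buffer with EDTA, NaCl, BME, BSA, NP40, catalase / Also added: SUMO1 FRET substrate flanked by Cypet and Ypet, 25 nM / Times: 50 min reaction at room temperature / Signal: FRET, CFP and YFP emission / Control set: no-enzyme low control and enzyme-plus-DMSO high control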
HSP90 refold inh: inhibitors of HSP90 luciferase refolding in rabbit reticulocyte lysate | luciferase refolding luminescence, 3 h | inhibition, % at 5.6 µM | actives 0.91% (n = 290,000) | AID 1789;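 active means inhibition above the screen-wide mean plus 3 SD, computed separately per campaign, cut at about 16% in these data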;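 further: 0% = DMSO wells and 100% = 60 µM geldanamycin wells; inhibitors lower the luminescence because luciferase stays unfolded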
SENP6 inh: inhibitors of human SENP6 protease; Recombinant SENP6 catalytic domain, aminoluciferin luminescence; inhibition, % at 10 µM; actives 1.8% (n = 330,000); AID 2599;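 active means inhibition above about 50% at the single tested dose, limit read from the data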;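 further: plate controls were DMSO wells with enzyme for no effect and DMSO wells lacking enzyme for full effect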
SENP8 block-1: SENP8 (human) protease inhibition; actives 0.64% (n = 360,000); recombinant SENP8, Nedd8 substrate fluorescence; inhibition, % at 20 µM; AID 602440; in the data active means inhibition mostly above about 40%, no sharp cut-off; inactive means mostly below about 27%
SENP8 block-2: inhibitors of human SENP8 protease. inhibition, % at 10 µM. actives 1.2% (n = 330,000). Q96LD8. AID 2540. purified SENP8, Z-RLRGG-aminoluciferin cleavage, luminescence; in the data active means inhibition above about 50%
SENP8 confirm: human SENP8 inhibition, confirmed. Recombinant SENP8, Z-RLRGG-aminoluciferin luminescence, 60 min. shares compounds with SENP7 inh. inhibition, % at 12.5 µM. actives 40% (n = 6,200). AID 488912;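 active means mean inhibition across replicates above about 50%, limit read from the data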
SENP6 confirm: human SENP6 inhibition, confirmed; actives 58% (n = 6,200); AID 488915; inhibition, % at 12.5 µM; shares compounds with SENP7 inh; recombinant SENP6, Z-RLRGG-aminoluciferin luminescence
SENP7 conf: human SENP7 inhibition, confirmed. shares compounds with SENP7 inh. recombinant SENP7, Z-RLRGG-aminoluciferin luminescence, 40 min. inhibition, % at 12.5 µM. actives 69% (n = 6,200). AID 488917
Casp3 SENP sel: selectivity test for SENP inhibitors: human caspase-3 inhibition; shares compounds with SENP7 inh; purified caspase-3, Z-DEVD-aminoluciferin luminescence, 60 min; inhibition, % at 12.5 µM; actives 60% (n = 6,200); AID 488918;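 active means mean inhibition above about 50%, limit read from the data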;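 further: plate controls were enzyme with DMSO for no effect and wells without caspase-3 for full effect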
Target sequence (P42574 28-227 limits assumed): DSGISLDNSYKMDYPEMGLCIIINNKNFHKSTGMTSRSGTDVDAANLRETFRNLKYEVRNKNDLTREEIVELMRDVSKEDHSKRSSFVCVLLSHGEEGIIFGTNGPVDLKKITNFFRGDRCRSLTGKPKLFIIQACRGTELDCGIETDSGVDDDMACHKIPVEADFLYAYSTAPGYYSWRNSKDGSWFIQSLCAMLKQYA
Luc interf: interferes with luciferase luminescence in SENP counter-screen | Pre-incubated SENP8/Z-RLRGG-aminoluciferin, luciferase luminescence interference | actives 39% (n = 6,200) | inhibition, % at 12.5 µM | shares compounds with SENP7 inh;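 active means mean inhibition above about 50% when retested at one dose, limit read from the data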;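 further: plate controls were DMSO wells with completed reaction for no effect and substrate without enzyme for full effect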
* hit, by the source's call; . = no result given. Only some compounds are listed: those with a hit (about 2.9% of all), similar ones and a draw of the others.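 How the source made its calls, unless noted: active means mean inhibition above about 50% in the one-dose retest (limit read from the data); inactive means the rest.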

SMILES	SENP7 inh	SENP1 FRET inh	HSP90 refold inh	SENP6 inh	SENP8 block-1	SENP8 block-2	SENP8 confirm	SENP6 confirm	SENP7 conf	Casp3 SENP sel	Luc interf
COc1ccc(NC(=O)CN(C)C(=O)c2cn(-c3ccccc3)nc2-c2cccnc2)cc1	3	-7	.	-17	-3	-7	.	.	.	.	.
O=S1(=O)CCOCCCN1Cc1ccccc1	0	-1	-3	0	10	4	.	.	.	.	.
CSc1cccc(NC(=O)c2cnn3ccccc23)c1	71*	2	1	76*	-18	49	72*	70*	91*	65*	72*
Cc1cc(N/C=C/C(=O)c2cccs2)ccc1F	46	-48	3	85*	-162	82*	88*	90*	101*	87*	42
c1ccc(-c2ccc(-c3nc(-c4cccnc4)no3)cc2)cc1	99*	3	-5	97*	-17	90*	70*	71*	80*	88*	35
COc1cccc(C(=O)NCCS(=O)(=O)N2CCN(c3ccccc3)CC2)c1OC	.	3	.	.	10	.	.	.	.	.	.
Cc1ccc(/C=N/NC(=O)c2ccoc2C)s1	85*	0	0	88*	6	74*	-3	77*	95*	93*	80*
CCOC(=O)c1sc(NC(=O)c2ccc(S(=O)(=O)N(C)C)cc2)cc1C	4	2	-1	-3	-4	-4	.	.	.	.	.
CCOc1ccc(NC(=O)CN(C)C(=O)c2ccccc2-n2cnnn2)cc1OCC	14	-2	.	-12	8	-10	.	.	.	.	.
O=C(c1ccccc1)c1ccc2cc(O)ccc2c1	96*	3	-4	99*	-25	96*	7	99*	102*	92*	97*
CCc1noc(C)c1C(=O)Nc1nc2c(F)cc(F)cc2s1	73*	-7	.	90*	-26	83*	52*	86*	98*	87*	51*
COc1ccc(N(CC(=O)NCc2ccc(C)cc2)S(=O)(=O)c2c(C)noc2C)cc1	3	3	2	9	7	-7	.	.	.	.	.
CCN1C(=O)/C(=C/N2CCc3ccccc32)SC1=S	56*	-23	0	17	18	3	11	14	14	17	4
Cc1cccc(S(=O)(=O)N2CCn3cccc3C2C)c1 (stereo not given)	0	-22	.	-5	-45	1	.	.	.	.	.
COc1ccc(-c2cc3nc(C)n(N)c(=O)c3s2)cc1	100*	-2	85*	99*	-432	97*	99*	100*	103*	98*	99*
O=C(O)c1cccc2c(/C=N/Nc3ccccn3)c[nH]c12	90*	2	6	90*	14	88*	65*	92*	93*	93*	47
CC1Oc2ccc(C#N)cc2N(Cc2ccccc2OC(F)(F)F)C1=O (stereo not given)	.	2	.	.	2	.	.	.	.	.	.
O=C(/C=C/c1cccc(Br)c1)c1ccc2c(c1)OCO2	-33	0	4	76*	3	34	4	5	-13	-13	10
CC(C)c1ccc(NC(=O)Nc2nc(C(N)CCc3ccccc3)cs2)cc1 (stereo not given)	.	2	.	.	18	.	.	.	.	.	.
Cc1cc(C(=O)COC(=O)c2ccc(O)cc2O)c(C)n1-c1ccccc1	61*	0	.	89*	-4	84*	88*	89*	96*	59*	32
CCN(CC)c1ccc(/C=C(\C#N)C(N)=O)cc1	.	-38	-5	.	-62	.	.	.	.	.	.
